The target in assay [1] is RAC-alpha serine/threonine-protein kinase (Homo sapiens) (UniProt P31749). Briefly: Inhibition of human Protein kinase B alpha at 30 uM. In outline: (§1)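 Kinase activity assayed with ATP at 100 µM, deliberately higher than usual assay ATP levels because the inhibitors are assumed ATP-competitive. Results are reported as percent inhibition of each kinase.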
The target in assay [2] is Mitogen-activated protein kinase 10 (Rattus norvegicus) (UniProt P49187). Briefly: Inhibition of rat c-Jun N-terminal kinase-3 at 30 uM. In outline: as §1
For assay [3], the target named is Mitogen-activated protein kinase 1 (Homo sapiens) (UniProt P28482). Briefly: Inhibition of human Mitogen-activated protein kinase 2 at 30 uM. In short, it runs like this: as §1
In assay [4] the target is Mitogen-activated protein kinase 9 (Homo sapiens) (UniProt P45984). Briefly: Inhibition of human c-Jun N-terminal kinase-2 alpha-2 at 30 uM. In short, it runs like this: as §1
The target in assay [5] is Dual specificity mitogen-activated protein kinase kinase 1 (Homo sapiens) (UniProt Q02750). The experiment in a line: Inhibition of human Mitogen activated protein kinase kinase 1 (MEK1) at 30 uM. In outline:
as §1

Assay [6] addresses Mitogen-activated protein kinase 8 (Homo sapiens) (UniProt P45983). The experiment in a line: Inhibition of human c-Jun N-terminal kinase-1 alpha-1 at 30 uM. In short, it runs like this: as §1
Assay [7] has as its target Rho-associated protein kinase 2 (Homo sapiens) (UniProt O75116). Briefly: Inhibition of human Rho-dependent protein kinase-II at 30 uM.
The target of assay [8] is cAMP-dependent protein kinase (PKA) (Homo sapiens) (UniProt P22694+P17612+P22612). Briefly: Inhibition of human cAMP-dependent protein kinase (PKA). Format: protein assay. As to conditions: concentration not given here. Further details: concentration or dose not given beside the values.
For assay [9], the target named is RAF proto-oncogene serine/threonine-protein kinase (Homo sapiens) (UniProt P04049). Briefly: Inhibition of human RAF proto-oncogene serine/threonine-protein kinase at 30 uM. In outline:
as §1

Assay [10] concerns the target Tyrosine-protein kinase Lck (Homo sapiens) (UniProt P06239). The experiment in a line: Inhibition of human lymphocyte protein tyrosine kinase Lck at 30 uM. In outline:
as §1

The target in assay [11] is Ca2+/calmodulin-dependent protein kinase II (CaM kinase II) (Rattus norvegicus) (UniProt P11275+P08413+P15791+P11730). The experiment in a line: Inhibition of rat Calcium/calmodulin-dependent protein kinase type II at 30 uM. Format: protein assay. In short, it runs like this:
as §1

The target in assay [12] is Glycogen synthase kinase-3 beta (Homo sapiens) (UniProt P49841). The experiment in a line: Inhibition of human Glycogen synthase kinase-3 beta at 30 uM. In short, it runs like this:
as §1

Assay [13] addresses Protein kinase C alpha type (Homo sapiens) (UniProt P17252). The experiment in a line: Inhibition of human Protein kinase C alpha. Further details: concentration or dose not given beside the values. As to conditions: concentration not given here.
Assay [14] concerns the target Mitogen-activated protein kinase 14 (Homo sapiens) (UniProt Q16539). Briefly: Inhibition of human stress-activated protein kinase-2 alpha (p38 MAP-kinase) at 30 uM. In outline: as §1

RAF proto-oncogene serine/threonine-protein kinase (Homo sapiens), sequence (P04049 whole entry): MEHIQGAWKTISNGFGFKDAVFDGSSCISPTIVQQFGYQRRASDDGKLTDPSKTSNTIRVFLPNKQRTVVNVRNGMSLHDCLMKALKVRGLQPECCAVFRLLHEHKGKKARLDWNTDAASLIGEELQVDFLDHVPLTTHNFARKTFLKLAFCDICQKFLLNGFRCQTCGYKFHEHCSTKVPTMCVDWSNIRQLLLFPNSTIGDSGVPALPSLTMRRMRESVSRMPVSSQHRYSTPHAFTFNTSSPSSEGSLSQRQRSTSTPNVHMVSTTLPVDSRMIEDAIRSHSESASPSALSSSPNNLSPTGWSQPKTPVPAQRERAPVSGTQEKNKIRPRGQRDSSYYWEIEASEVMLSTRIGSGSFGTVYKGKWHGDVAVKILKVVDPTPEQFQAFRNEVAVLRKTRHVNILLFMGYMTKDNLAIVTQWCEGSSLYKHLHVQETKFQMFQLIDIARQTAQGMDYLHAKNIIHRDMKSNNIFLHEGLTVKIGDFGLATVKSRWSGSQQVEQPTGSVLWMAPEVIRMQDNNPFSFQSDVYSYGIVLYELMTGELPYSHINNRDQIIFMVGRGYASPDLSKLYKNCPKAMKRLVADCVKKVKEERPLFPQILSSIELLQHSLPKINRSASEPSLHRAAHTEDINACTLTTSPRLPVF
Tyrosine-protein kinase Lck (Homo sapiens), sequence (P06239 2-509 limits assumed): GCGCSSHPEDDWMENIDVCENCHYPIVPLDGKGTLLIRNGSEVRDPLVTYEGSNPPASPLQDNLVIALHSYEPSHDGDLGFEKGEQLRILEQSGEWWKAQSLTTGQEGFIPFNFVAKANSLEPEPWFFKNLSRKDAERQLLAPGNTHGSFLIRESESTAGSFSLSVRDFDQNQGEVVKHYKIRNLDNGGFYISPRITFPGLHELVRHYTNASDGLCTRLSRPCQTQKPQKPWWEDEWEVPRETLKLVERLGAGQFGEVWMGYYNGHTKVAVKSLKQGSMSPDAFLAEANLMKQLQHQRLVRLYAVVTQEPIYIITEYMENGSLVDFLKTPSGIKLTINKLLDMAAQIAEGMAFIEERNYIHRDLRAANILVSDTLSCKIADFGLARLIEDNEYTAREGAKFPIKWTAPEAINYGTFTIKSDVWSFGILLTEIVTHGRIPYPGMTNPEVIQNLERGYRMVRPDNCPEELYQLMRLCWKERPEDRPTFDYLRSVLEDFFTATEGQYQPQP
Rho-associated protein kinase 2 (Homo sapiens), sequence (O75116 whole entry, looked up): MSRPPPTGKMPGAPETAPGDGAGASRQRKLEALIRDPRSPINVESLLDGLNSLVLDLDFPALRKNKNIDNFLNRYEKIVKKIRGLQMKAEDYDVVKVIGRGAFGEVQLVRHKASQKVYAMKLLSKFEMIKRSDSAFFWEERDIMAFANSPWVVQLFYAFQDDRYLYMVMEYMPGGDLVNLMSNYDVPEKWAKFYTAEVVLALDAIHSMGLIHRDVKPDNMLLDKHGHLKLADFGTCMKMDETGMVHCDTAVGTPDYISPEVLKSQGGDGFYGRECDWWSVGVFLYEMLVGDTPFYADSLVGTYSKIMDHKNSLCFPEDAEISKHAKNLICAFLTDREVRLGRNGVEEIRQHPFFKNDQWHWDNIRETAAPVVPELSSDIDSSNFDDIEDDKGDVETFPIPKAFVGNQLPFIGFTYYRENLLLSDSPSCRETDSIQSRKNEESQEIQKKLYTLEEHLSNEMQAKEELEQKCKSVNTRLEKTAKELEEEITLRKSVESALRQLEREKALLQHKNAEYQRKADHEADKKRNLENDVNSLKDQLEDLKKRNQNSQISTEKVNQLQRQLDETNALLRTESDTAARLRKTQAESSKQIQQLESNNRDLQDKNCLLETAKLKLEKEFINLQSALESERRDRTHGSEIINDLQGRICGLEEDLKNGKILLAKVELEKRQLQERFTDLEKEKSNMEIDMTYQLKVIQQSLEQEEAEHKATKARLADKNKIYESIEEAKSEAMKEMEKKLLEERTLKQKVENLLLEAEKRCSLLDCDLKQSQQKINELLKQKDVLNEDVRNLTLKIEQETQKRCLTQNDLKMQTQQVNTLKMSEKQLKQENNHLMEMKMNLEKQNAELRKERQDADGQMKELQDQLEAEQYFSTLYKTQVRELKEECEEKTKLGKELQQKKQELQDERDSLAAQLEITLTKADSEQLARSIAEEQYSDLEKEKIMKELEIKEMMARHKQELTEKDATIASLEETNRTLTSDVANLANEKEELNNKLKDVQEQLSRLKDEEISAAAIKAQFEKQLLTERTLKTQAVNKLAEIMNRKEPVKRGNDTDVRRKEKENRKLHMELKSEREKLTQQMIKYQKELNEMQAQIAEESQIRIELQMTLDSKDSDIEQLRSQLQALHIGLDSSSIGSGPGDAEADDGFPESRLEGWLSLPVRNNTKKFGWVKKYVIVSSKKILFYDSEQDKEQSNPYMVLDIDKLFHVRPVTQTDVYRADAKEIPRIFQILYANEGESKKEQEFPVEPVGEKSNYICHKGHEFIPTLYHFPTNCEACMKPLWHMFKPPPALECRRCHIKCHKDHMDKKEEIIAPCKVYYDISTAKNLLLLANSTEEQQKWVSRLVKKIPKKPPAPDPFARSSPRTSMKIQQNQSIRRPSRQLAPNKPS
Mitogen-activated protein kinase 14 (Homo sapiens), sequence (Q16539 whole entry): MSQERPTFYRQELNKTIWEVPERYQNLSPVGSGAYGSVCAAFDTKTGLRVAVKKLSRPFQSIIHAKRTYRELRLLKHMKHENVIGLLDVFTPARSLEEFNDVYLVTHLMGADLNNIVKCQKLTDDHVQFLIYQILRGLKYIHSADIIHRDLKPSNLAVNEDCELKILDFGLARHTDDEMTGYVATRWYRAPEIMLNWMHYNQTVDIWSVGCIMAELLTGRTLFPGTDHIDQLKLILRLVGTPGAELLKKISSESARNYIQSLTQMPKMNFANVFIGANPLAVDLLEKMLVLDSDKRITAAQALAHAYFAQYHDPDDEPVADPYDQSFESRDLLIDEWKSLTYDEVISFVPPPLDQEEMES
Glycogen synthase kinase-3 beta (Homo sapiens), sequence (P49841 whole entry, looked up): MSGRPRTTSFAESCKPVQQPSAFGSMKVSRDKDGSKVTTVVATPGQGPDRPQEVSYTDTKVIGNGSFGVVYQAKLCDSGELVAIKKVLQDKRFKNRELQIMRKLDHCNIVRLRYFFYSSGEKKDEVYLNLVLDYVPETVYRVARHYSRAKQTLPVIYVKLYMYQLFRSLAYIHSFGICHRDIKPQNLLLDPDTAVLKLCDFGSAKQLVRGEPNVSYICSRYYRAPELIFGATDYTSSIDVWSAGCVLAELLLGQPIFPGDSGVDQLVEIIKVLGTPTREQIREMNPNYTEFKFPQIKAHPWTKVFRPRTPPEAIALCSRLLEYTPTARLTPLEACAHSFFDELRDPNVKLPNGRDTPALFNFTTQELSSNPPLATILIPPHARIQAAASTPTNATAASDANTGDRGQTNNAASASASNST
Mitogen-activated protein kinase 8 (Homo sapiens), sequence (P45983 whole entry): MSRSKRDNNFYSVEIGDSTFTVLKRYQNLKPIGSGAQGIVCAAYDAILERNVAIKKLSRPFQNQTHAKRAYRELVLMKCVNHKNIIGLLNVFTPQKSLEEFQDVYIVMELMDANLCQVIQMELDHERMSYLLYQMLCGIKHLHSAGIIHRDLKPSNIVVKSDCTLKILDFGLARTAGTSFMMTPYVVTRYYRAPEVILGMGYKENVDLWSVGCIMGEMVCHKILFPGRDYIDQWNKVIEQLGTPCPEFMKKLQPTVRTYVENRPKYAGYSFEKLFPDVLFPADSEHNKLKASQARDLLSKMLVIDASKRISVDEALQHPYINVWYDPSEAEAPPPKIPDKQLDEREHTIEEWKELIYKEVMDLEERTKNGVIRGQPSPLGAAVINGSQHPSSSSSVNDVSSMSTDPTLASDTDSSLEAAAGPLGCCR
RAC-alpha serine/threonine-protein kinase (Homo sapiens), sequence (P31749 whole entry): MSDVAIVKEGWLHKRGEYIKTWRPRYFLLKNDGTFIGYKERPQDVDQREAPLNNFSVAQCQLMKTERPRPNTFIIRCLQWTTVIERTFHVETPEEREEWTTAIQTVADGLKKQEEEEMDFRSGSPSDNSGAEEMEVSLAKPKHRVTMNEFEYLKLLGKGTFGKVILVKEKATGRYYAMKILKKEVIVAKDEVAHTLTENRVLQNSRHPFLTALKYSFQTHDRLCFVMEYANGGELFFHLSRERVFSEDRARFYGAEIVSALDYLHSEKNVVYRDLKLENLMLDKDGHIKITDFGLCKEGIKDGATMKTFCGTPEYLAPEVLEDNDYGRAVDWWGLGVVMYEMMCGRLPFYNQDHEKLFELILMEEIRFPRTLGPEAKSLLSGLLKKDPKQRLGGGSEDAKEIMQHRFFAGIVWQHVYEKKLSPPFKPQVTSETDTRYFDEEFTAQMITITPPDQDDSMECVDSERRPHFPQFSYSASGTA

For orientation: inhibition means the share of the control response that was lost under treatment. In the case of `Clc1ncnc2c1ncn2Cc1ccccc1`, the inhibition was determined as 0% in assay [1]; 16% in assay [2]; 0% in [3]; 0% in assay [4]; 3% in assay [5]; 0% in assay [6]. In addition, the inhibition in assay [7] is 3%; in assay [8], 2%; in [9], 4%; in assay [10] it was 0%; in [11], 7%; in [12], 0%. For the same molecule, the values for the inhibition in [13] and in assay [14] were 17% and 11%, respectively.
As to `Cn1cnc2c(SCc3ccccc3)ncnc21`, the inhibition in assay [1] was 4%; in assay [2] it was 5%; in [3] it was 0%; in assay [4], 7%; in assay [5], 6%; in assay [6], 1%. The inhibition in assay [7] worked out at 1%; in assay [8] it was 0%; in assay [9] it was 12%; in [10], 6%; in [11], 0%; in assay [12] it was 10%. Also, the inhibition was 13% in [13] and 22% in assay [14].
For the molecule `Fc1ccc(C[n+]2c[nH]c3ncncc32)cc1`, the inhibition in assay [1] came to 8%; in assay [2] it was 12%; in [3] it was 4%; in [4], 0%; in [5] it was 0%; in [6] it was 0%. The inhibition in assay [7] was 4%; in assay [8] it was 0%; in assay [9], 7%; in assay [10], 13%; in assay [11], 5%; in assay [12], 10%. The values for the inhibition in assay [13] and in [14] were 15% and 5%, respectively.
As for `Cn1cnc2c(Sc3ccc(F)cc3)ncnc21`, the inhibition worked out at 0% in assay [1]; 9% in [2]; 12% in [3]; 10% in [4]; 6% in assay [5]; 10% in [6]. For the same molecule, the inhibition in assay [7] was 6%; in assay [8] it was 1%; in assay [9], 12%; in assay [10] it was 2%; in [11], 5%; in [12], 0%. The figures for the inhibition in assay [13] and in assay [14] were 7% and 38%, respectively.
Take `Cn1cnc2c(Sc3ccccc3)ncnc21`: the inhibition in assay [1] came to 0%; in assay [2], 7%; in [3], 12%; in assay [4], 6%; in assay [5], 3%; in assay [6] it was 3%. Also, the inhibition was 6% in assay [7]; 0% in assay [8]; 10% in assay [9]; 6% in assay [10]; 8% in [11]; 3% in assay [12]. In addition, the results for the inhibition in assay [13] and in assay [14] were 13% and 17%, respectively.
As for `Cn1c(-c2ccccc2)nc2c(-c3ccc(F)cc3)ncnc21`, the inhibition in assay [1] amounted to 31%; in assay [2], 12%; in assay [3], 1%; in [4], 8%; in [5], 5%; in assay [6], 2%. In addition, the inhibition in [7] turned out to be 0%; in assay [8] it was 0%; in [9], 24%; in assay [10] it was 17%; in assay [11], 5%; in assay [12], 26%. The inhibition in assay [13] stood at 17%; in [14], 23%.
Consider `Fc1ccc(Cc2[nH]cnc3ncnc2-3)cc1`, for which the inhibition in assay [1] turned out to be 3%; in assay [2], 0%; in assay [3], 0%; in [4] it was 0%; in assay [5], 0%; in assay [6], 0%. Moreover, the inhibition in [7] stood at 2%; in assay [8] it was 0%; in [9], 0%; in assay [10], 0%; in assay [11] it was 8%; in assay [12] it was 2%. Moreover, the inhibition in assay [13] amounted to 0%; in assay [14] it was 1%.
Consider `Fc1ccc(CSc2[nH]cnc3ncnc2-3)cc1`, for which the inhibition in assay [1] worked out at 6%; in [2], 12%; in assay [3], 5%; in assay [4], 0%; in assay [5] it was 0%; in assay [6], 0%. The inhibition is 18% in assay [7]; 47% in assay [9]; 16% in assay [10]; 3% in [11]; 0% in [12]; 4% in [13]. Moreover, the inhibition in assay [14] worked out at 29%.
In the case of `Cn1c(-c2ccc([S+](C)[O-])cc2)nc2c(Sc3ccccc3)ncnc21` (configuration not stated), the inhibition in assay [1] worked out at 4%; in assay [2] it was 6%; in [3], 0%; in [4], 0%; in assay [5], 3%; in [6], 0%. In addition, the inhibition in [7] is 1%; in assay [8], 0%; in assay [9] it was 0%; in assay [10], 30%; in [11] it was 8%; in [12], 4%. For the same molecule, the inhibition in assay [13] is 8%; in assay [14], 27%.
Take `Cn1cnc2c(Nc3ccc(F)cc3)ncnc21`: the inhibition is 0% in [1]; 19% in [2]; 57% in [3]; 6% in assay [4]; 8% in [5]; 5% in assay [6]. Also, the inhibition is 7% in [7]; 0% in [8]; 27% in [9]; 9% in assay [10]; 8% in assay [11]; 14% in assay [12]. Also, the inhibition in assay [13] was determined as 11%; in assay [14], 13%.
As for `Cn1c(-c2ccccc2)nc2c(Sc3ccc(F)cc3)ncnc21`, the inhibition in assay [1] came out at 29%; in [2] it was 16%; in assay [3] it was 1%; in [4], 0%; in assay [5], 7%; in assay [6], 2%. In addition, the inhibition was 9% in assay [7]; 3% in assay [8]; 14% in assay [9]; 20% in [10]; 8% in [11]; 22% in assay [12]. The figures for the inhibition in assay [13] and in assay [14] were 17% and 29%, respectively.
As to `Cn1c(-c2ccc(S(C)(=O)=O)cc2)nc2c(Sc3ccc(F)cc3)ncnc21`, the inhibition in assay [1] amounted to 4%; in [2], 5%; in assay [3], 0%; in [4], 2%; in assay [5], 0%; in assay [6], 0%. The inhibition in assay [7] was 0%; in [8] it was 3%; in assay [9], 6%; in assay [10], 10%; in [11], 0%; in assay [12] it was 0%. Further, the inhibition came to 7% in assay [13] and 19% in assay [14].

For the origin of these results see ChEMBL document CHEMBL1141882, “Synthesis and biological testing of purine derivatives as potential ATP-competitive kinase inhibitors” (J Med Chem, 2005).
